In series [1] the target is T1, Mu-type opioid receptor (Homo sapiens, UniProt P35372). Put plainly: Agonist activity at human MOR expressed in CHO-K1 cells co-expressing beta-arrestin2 assessed as beta-arrestin2 EFC recruitment measured after 90 mins by PathHunter assay relative to control. The series is classed as functional, cell-based. In a few lines:
(§1)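 CHO-K1 cells stably expressing human μOR grown to confluency and seeded overnight at 37 °C, 5% CO2. 5× dilution series of compound in Opti-MEM added for 90 min at 37 °C. Detection reagent then added for 60 min at room temperature in the dark, and chemiluminescence read.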

The target of series [2] is T1, Mu-type opioid receptor. Description: Partial agonist activity at human MOR expressed in HEK293T cells co-expressing Galpha-RLuc8:Gbeta:Ggamma-GFP2 assessed as maximal Gi-1 activation measured after 15 mins by BRET assay relative to control. The series is classed as functional, cell-based. To be noted: filed as partial agonist. On the technique in general: Bioluminescence resonance energy transfer reports proximity on the nanometre scale.

Series [3] concerns the target T1, Mu-type opioid receptor. Description: Agonist activity at human MOR receptor expressed in HTLA cells co-expressing TEV-fused-beta-arrestin2 assessed as induction of beta-arrestin2 recruitment by Tango assay. The series is classed as functional, cell-based. In a few lines: (§2)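 HTLA cells expressing TEV-fused β-arrestin2 transiently transfected with a human MOR Tango construct. β-arrestin2 recruitment measured. […] Mean pEC50 ± SEM and Emax% ± SEM from triplicate runs.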

Series [4] addresses T1, Mu-type opioid receptor. Put plainly: Partial agonist activity at human MOR expressed in HEK293T cells co-expressing Galpha-RLuc8:Gbeta:Ggamma-GFP2 assessed as Galpha-i/o activation measured after TRUPATH assay. In kind it is functional, cell-based. To be noted: filed as partial agonist.
The nature of series [5]: Toxicity in C57BL/6 mouse model assessed as charcoal distance travel at 15 mg/kg, sc measured after 3 hrs by gastrointestinal transit assay (reference value: 29.5 +/- 1 cm). The series is classed as organism-based. To be noted: in vivo.
Series [6] relates to Mus musculus. Description: Antinociceptive activity in C57BL/6 mouse model assessed as measuring increase in tail withdrawal latency at 10 mg/kg, po at 55 degC measured at 30 mins peak time point by […] withdrawal assay. The series is classed as functional. The following applies: 0.5 h. The procedure, abridged:
(§3)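 C57BL/6J mice given compound sc or po. 55 °C warm-water tail withdrawal with baseline latency taken first, then measured every 10 min, 15 s cutoff. % antinociception = 100 × (test − baseline)/(15 − baseline). sc doses 1, 3, 10 mg/kg (n = 8). po dose 10 mg/kg (n = 13). ED50 with 95% CI.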

A short description of series [7]: Toxicity in C57BL/6 mouse model assessed as hyperlocomotion at 15 times of ED50 for antinociceptive effect. To be noted: in vivo. The procedure, abridged:
(§4)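 Mice habituated 60 min in sealed CLAMS cages, dosed sc, and confined 5 min later. Respiration rate measured by pressure transducer and ambulation by infrared beam breaks, every 20 min. […] Expressed as % vehicle. Two-way ANOVA with Dunnett's test.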

Series [8] in a line: Toxicity in C57BL/6 mouse model assessed as conditioned place preference at 10 mg/kg, IP. The series is classed as organism-based. To be noted: in vivo. The procedure, abridged:
(§5)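 Counterbalanced two-compartment place conditioning in C57BL/6J mice. […] Time on drug-paired side over a 20 min test compared with preconditioning by Welch-corrected t test.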

A short description of series [9]: Toxicity in C57BL/6 mouse model assessed as conditioned place preference at 15 mg/kg, sc. In kind it is organism-based. The following applies: in vivo. The procedure, abridged:
as §5

The target of series [10] is T1, Mu-type opioid receptor. Put plainly: Agonist activity at human MOR receptor expressed in HTLA cells co-expressing TEV-fused-beta-arrestin2 assessed as induction of beta-arrestin2 recruitment by Tango assay relative to DAMGO. The following applies: HTLA230, filed as partial agonist. In kind it is functional, cell-based. The procedure, abridged: as §2
(Recruitment of arrestin is a read-out of receptor activation apart from second messengers.)

Series [11] deals with T1, Mu-type opioid receptor. Put plainly: Agonist activity at human MOR expressed in HEK-293T cells assessed as inhibition of forskolin-stimulated cAMP accumulation incubated for 30 mins by Glo-sensor cAMP assay relative to DAMGO. The following applies: HEK293T, filed as partial agonist. In kind it is functional, cell-based. The procedure, abridged:
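HEK293T cells transiently co-transfected with human MOR and a luciferase-based cAMP biosensor. Gαi-mediated cAMP inhibition read by luminescence. […] EC50 given as pEC50 ± SEM, triplicate runs.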
(Changes in cAMP serve as a functional read-out for many G protein-coupled receptors.)

Series [12] in a line: Toxicity in C57BL/6 mouse model assessed as respiratory depression at 15 times of ED50 for antinociceptive effect. The following applies: in vivo. In a few lines:
as §4

Series [13] can be described thus: Toxicity in C57BL/6 mouse model assessed as conditioned place aversion at 15 mg/kg, sc. In kind it is organism-based. The following applies: in vivo. In a few lines: as §5
For series [14], the target named is Voltage-dependent L-type calcium channel subunit alpha-1C (Rattus norvegicus, UniProt P22002). Description: Displacement of [3H]Diltiazem from Cav1.2 in rat brain at 10 uM incubated for 120 mins by radiometric scintillation counting analysis. The series is classed as tissue-based. The following applies: 2 h.
Series [15] concerns the target T1, Mu-type opioid receptor. Description: Displacement of [3H]-DAMGO from mu opioid receptor (unknown origin) expressed in CHO cells at 10 uM. In kind it is cell-based.
In series [16] the test system is Mus musculus. Put plainly: Antinociceptive activity in C57BL/6 mouse model assessed as measuring increase in tail withdrawal latency at 10 mg/kg, sc at 55 degC measured at 20 mins peak time point by […] withdrawal assay. In kind it is functional. The procedure, abridged: as §3
Series [17] concerns Mus musculus. Description: Antinociceptive activity in sc dosed C57BL/6 mouse model assessed as increase in tail withdrawal latency measured at 20 mins by […] withdrawal assay. In kind it is functional. To be noted: C57BL/6, sc. The procedure, abridged:
as §3

The target of series [18] is T1, Mu-type opioid receptor. Description: Agonist activity at human MOR expressed in HEK293T cells assessed as inhibition of forskolin-stimulated cAMP accumulation incubated for 30 mins by Glo-sensor cAMP assay. The series is classed as functional, cell-based. The procedure, abridged:
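HEK293T cells transiently co-transfected with human MOR and a luciferase-based cAMP biosensor. Gαi-mediated cAMP inhibition read by luminescence. EC50 given as pEC50 ± SEM, triplicate runs.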

The target of series [19] is GABA-A receptor; anion channel (Rattus norvegicus) (UniProt O09028+P15431+P18506+P18508+P19969+P20236+P23574+P23576+P28471+P28473+P30191+P62813+P63079+P63138+Q91ZM7+Q9ES14). Put plainly: Partial agonist activity at GABAA receptor in rat brain slice assessed as induction of receptor-mediated inhibitory postsynaptic current at 10 uM by Whole cell electrophysiology. In kind it is tissue-based. The following applies: filed as partial agonist. The procedure, abridged:
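Horizontal VTA slices (200 μm) from male Sprague–Dawley rats. Whole-cell voltage clamp at −70 mV, 33 °C, KCl internal. GABAA IPSCs isolated with 10 μM DNQX and evoked by paired pulses every 10 s. Drug (10 μM) bath applied. Mean IPSC amplitude at minutes 4–7 of drug compared with the 4 min baseline.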

Series [20] addresses Mu-type opioid receptor (Mus musculus) (UniProt P42866). Description: Partial agonist activity at mouse MOR expressed in HEK293T cells assessed as Nb33 recruitment by BRET assay relative to control. The series is classed as functional, cell-based. The procedure, abridged:
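HEK293T cells transfected with murine MOR-NanoLuc (1 μg) and Nb33-Venus (4 μg) using PEI and used 48 h later. Cells in PBS given coelenterazine H (5 μM), ligand added at 5 min, BRET read 10 min later. Three-parameter fit; ≥3 independent trials in triplicate.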

The test system of series [21] is Mus musculus. Put plainly: Antinociceptive activity in sc dosed C57BL/6 MOR knock out mouse model assessed as increase in tail withdrawal latency measured at 20 mins by radiant heat withdrawal assay. In kind it is functional, organism-based.
Series [22] addresses T1, Mu-type opioid receptor. Description: Agonist activity at human MOR expressed in CHO-K1 cells co-expressing beta-arrestin2 assessed as beta-arrestin2 EFC recruitment measured after 90 mins by PathHunter assay. In kind it is functional, cell-based. The procedure, abridged:
as §1

Activity calls are given as the source filed them. A value given as a limit tells only on which side of the number the result lay.

In general, Emax refers to the greatest response seen or fitted, relative to the assay's reference. For orientation: EC50 means the concentration needed to bring the measured effect to its halfway point. The Ki is the equilibrium dissociation constant of an inhibitor or competing ligand from its target. A higher Ki goes with lower affinity. As a reminder, the ED50 is the dose that gives a 50% effect, or the effect in half of the subjects.

T1 sequence (P35372 whole entry): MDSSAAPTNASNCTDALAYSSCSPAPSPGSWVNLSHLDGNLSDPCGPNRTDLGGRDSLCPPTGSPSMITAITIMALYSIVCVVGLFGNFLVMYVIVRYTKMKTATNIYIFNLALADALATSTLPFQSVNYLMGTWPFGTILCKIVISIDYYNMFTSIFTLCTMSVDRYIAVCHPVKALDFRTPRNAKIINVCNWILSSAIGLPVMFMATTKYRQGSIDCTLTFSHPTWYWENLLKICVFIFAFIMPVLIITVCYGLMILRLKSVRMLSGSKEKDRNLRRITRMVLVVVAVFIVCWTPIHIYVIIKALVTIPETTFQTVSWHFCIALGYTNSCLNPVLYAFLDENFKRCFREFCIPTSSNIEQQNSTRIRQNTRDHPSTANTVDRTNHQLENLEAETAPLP
Voltage-dependent L-type calcium channel subunit alpha-1C, sequence (P22002 whole entry): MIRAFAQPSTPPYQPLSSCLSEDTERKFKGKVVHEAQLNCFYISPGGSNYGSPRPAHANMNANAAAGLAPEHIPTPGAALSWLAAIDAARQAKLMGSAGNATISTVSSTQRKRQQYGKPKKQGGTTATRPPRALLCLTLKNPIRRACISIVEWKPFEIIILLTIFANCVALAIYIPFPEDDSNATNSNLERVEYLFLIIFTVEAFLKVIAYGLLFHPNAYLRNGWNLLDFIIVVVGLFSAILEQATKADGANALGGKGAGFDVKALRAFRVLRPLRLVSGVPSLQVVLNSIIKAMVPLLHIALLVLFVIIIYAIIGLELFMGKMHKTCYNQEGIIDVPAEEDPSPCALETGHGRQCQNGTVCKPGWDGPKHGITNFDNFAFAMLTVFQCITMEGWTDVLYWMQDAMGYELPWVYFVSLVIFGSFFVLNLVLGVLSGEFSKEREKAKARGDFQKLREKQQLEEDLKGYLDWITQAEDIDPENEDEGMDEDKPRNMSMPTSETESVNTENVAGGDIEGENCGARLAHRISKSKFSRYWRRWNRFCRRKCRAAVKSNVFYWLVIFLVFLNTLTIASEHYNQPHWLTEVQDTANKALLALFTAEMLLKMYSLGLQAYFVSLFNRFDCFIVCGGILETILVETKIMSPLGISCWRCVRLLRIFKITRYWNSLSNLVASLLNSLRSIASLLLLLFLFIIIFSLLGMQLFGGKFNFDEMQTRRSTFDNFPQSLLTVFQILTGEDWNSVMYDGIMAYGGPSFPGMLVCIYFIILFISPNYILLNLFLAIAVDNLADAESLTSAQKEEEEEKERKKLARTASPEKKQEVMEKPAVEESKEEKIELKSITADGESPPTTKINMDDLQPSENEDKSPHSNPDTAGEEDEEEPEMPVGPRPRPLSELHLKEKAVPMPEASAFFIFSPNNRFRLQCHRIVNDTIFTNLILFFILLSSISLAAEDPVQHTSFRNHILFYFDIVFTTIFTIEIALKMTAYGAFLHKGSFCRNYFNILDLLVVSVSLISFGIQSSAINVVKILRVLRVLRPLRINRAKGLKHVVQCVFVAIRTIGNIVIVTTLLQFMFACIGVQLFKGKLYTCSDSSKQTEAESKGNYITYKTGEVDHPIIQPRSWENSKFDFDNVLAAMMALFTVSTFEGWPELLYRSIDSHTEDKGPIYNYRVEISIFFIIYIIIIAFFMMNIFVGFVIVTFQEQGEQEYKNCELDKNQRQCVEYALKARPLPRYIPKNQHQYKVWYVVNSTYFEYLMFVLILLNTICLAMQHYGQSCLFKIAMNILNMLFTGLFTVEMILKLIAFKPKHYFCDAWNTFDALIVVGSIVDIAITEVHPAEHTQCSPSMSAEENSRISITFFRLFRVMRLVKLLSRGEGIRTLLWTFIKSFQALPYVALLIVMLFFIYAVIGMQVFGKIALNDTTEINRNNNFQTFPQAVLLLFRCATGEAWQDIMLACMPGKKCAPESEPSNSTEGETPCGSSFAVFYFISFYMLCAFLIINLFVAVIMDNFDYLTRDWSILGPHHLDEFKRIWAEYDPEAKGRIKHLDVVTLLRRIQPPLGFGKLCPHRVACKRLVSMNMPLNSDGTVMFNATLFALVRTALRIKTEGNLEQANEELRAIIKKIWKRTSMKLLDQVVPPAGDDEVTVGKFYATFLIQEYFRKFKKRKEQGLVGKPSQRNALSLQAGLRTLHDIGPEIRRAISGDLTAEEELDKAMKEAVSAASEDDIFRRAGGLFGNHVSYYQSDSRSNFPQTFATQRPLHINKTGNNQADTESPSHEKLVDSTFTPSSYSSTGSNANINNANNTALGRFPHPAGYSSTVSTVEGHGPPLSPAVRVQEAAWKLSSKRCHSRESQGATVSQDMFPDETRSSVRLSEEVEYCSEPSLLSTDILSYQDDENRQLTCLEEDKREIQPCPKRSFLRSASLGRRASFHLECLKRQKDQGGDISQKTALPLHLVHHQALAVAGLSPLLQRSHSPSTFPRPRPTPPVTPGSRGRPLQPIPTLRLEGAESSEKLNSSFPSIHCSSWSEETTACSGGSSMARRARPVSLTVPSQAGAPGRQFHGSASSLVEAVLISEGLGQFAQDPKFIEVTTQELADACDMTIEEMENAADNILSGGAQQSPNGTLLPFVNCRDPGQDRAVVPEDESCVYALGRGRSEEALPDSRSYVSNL
Mu-type opioid receptor (Mus musculus), sequence (P42866 whole entry): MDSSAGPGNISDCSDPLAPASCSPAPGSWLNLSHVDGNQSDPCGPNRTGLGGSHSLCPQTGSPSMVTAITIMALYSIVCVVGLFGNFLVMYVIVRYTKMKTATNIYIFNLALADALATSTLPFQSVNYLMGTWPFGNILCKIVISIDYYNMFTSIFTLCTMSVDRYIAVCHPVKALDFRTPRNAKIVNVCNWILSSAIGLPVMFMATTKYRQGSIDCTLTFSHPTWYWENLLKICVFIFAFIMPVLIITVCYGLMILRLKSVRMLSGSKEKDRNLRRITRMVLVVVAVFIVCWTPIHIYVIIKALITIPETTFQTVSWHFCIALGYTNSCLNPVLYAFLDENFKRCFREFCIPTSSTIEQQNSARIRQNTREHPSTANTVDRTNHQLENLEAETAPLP

`CC[C@@H]1CN2CC[C@@]3(O)C(=Nc4cccc(-c5ccoc5)c43)[C@@H]2C[C@@H]1/C(=C\OC)C(=O)OC`: the Emax was less than 20% in series [1]; 60% in [2]; 45% in [10]; 106% in series [11]; 20% in [20]; 31% in series [22]. Moreover, the concentration for a half-maximal effect (EC50) in series [3] was found to be 11000 nM; in series [18], 7.25 nM. Also, the outcome in series [4], in series [19] and in series [21] was Active. Further, the Activity in series [5] is listed as 30.8 cm; in series [7], “Non-Toxic”; in series [8], “Toxic”; in series [9] it was “Non-Toxic”; in [12], “Non-Toxic”; in series [13], “Non-Toxic”. The outcome in [14] was Active. Besides, the values for the MPE in [6] and in series [16] were 87% and 100%, respectively. The compound further yielded an inhibition constant (Ki) in series [15] of 6 nM. Moreover, in [17], the ED50 was 3.05 mg/kg.

The values are drawn from ChEMBL document CHEMBL5030540 (J Med Chem, 2021).
